Test results: ChEMBL document CHEMBL1124364, “3-Sulfonyl-1-carba-1-dethiacephems” (1989)
Values after ≈ are worked out from the molar mass of the structure shown.

Test system: Enterobacter cloacae
Assay: Minimum inhibitory concentration against Enterobacter cloacae (265A beta-lactamase containing)
Type: functional
Settings: Enterobacter cloacae; read-out: MIC
In short: (§1)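 Agar dilution: compounds diluted in 0.1 M phosphate buffer pH 7.0 and incorporated into Mueller-Hinton agar with 1% Bacto-Supplement C at 50 °C. Fresh overnight cultures diluted to about 1×10^4 cells/µL; 1 µL spotted on plates. Incubated overnight at 35 °C in ambient air. MIC taken as the lowest concentration preventing visible growth.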

| MIC [µg/mL] | Structure (SMILES) |
| --- | --- |
| > 128 | CCS(=O)(=O)C1=C(C(=O)O)N2C(=O)[C@@H](NC(=O)/C(=N/OC)c3csc(N)n3)[C@H]2CC1 |
| > 128 | CO/N=C(/C(=O)N[C@@H]1C(=O)N2C(C(=O)O)=C(S(=O)(=O)c3cccs3)CC[C@H]12)c1csc(N)n1 |
| > 128 | CO/N=C(/C(=O)N[C@@H]1C(=O)N2C(C(=O)O)=C(S(=O)(=O)c3cccnc3)CC[C@H]12)c1csc(N)n1 |

Test system: Enterobacter cloacae
Assay: Minimum inhibitory concentration against Enterobacter cloacae (EB5)
Type: functional
Settings: Enterobacter cloacae; read-out: MIC
In short: as §1

| MIC [µg/mL] | Structure (SMILES) |
| --- | --- |
| 1 (≈ 2.19 µM) | CCS(=O)(=O)C1=C(C(=O)O)N2C(=O)[C@@H](NC(=O)/C(=N/OC)c3csc(N)n3)[C@H]2CC1 |
| 8 (≈ 15.6 µM) | CO/N=C(/C(=O)N[C@@H]1C(=O)N2C(C(=O)O)=C(S(=O)(=O)c3cccs3)CC[C@H]12)c1csc(N)n1 |
| 16 (≈ 31.6 µM) | CO/N=C(/C(=O)N[C@@H]1C(=O)N2C(C(=O)O)=C(S(=O)(=O)c3cccnc3)CC[C@H]12)c1csc(N)n1 |

Test system: Escherichia coli
Assay: Minimum inhibitory concentration against Escherichia coli (EC14)
Type: functional
Settings: Escherichia coli; read-out: MIC
In short: as §1

| MIC [µg/mL] | Structure (SMILES) |
| --- | --- |
| 0.06 (≈ 0.131 µM) | CCS(=O)(=O)C1=C(C(=O)O)N2C(=O)[C@@H](NC(=O)/C(=N/OC)c3csc(N)n3)[C@H]2CC1 |
| 2 (≈ 3.91 µM) | CO/N=C(/C(=O)N[C@@H]1C(=O)N2C(C(=O)O)=C(S(=O)(=O)c3cccs3)CC[C@H]12)c1csc(N)n1 |
| 1 (≈ 1.97 µM) | CO/N=C(/C(=O)N[C@@H]1C(=O)N2C(C(=O)O)=C(S(=O)(=O)c3cccnc3)CC[C@H]12)c1csc(N)n1 |

Test system: Escherichia coli
Assay: Minimum inhibitory concentration against Escherichia coli (TEM beta-lactamase containing)
Type: functional
Settings: Escherichia coli; read-out: MIC
In short: as §1

| MIC [µg/mL] | Structure (SMILES) |
| --- | --- |
| 128 (≈ 250 µM) | CO/N=C(/C(=O)N[C@@H]1C(=O)N2C(C(=O)O)=C(S(=O)(=O)c3cccs3)CC[C@H]12)c1csc(N)n1 |
| 4 (≈ 7.9 µM) | CO/N=C(/C(=O)N[C@@H]1C(=O)N2C(C(=O)O)=C(S(=O)(=O)c3cccnc3)CC[C@H]12)c1csc(N)n1 |

Test system: Haemophilus influenzae
Assay: Minimum inhibitory concentration against Haemophilus influenzae (C.L.)
Type: functional
Settings: Haemophilus influenzae; read-out: MIC
In short: as §1

| MIC [µg/mL] | Structure (SMILES) |
| --- | --- |
| 0.25 (≈ 0.546 µM) | CCS(=O)(=O)C1=C(C(=O)O)N2C(=O)[C@@H](NC(=O)/C(=N/OC)c3csc(N)n3)[C@H]2CC1 |
| 1 (≈ 1.95 µM) | CO/N=C(/C(=O)N[C@@H]1C(=O)N2C(C(=O)O)=C(S(=O)(=O)c3cccs3)CC[C@H]12)c1csc(N)n1 |
| 1 (≈ 1.97 µM) | CO/N=C(/C(=O)N[C@@H]1C(=O)N2C(C(=O)O)=C(S(=O)(=O)c3cccnc3)CC[C@H]12)c1csc(N)n1 |

Test system: Klebsiella
Assay: Minimum inhibitory concentration against Klebsiella (KAE beta-lactamase containing)
Type: functional
Settings: Klebsiella; read-out: MIC
In short: as §1

| MIC [µg/mL] | Structure (SMILES) |
| --- | --- |
| > 128 | CCS(=O)(=O)C1=C(C(=O)O)N2C(=O)[C@@H](NC(=O)/C(=N/OC)c3csc(N)n3)[C@H]2CC1 |
| > 128 | CO/N=C(/C(=O)N[C@@H]1C(=O)N2C(C(=O)O)=C(S(=O)(=O)c3cccs3)CC[C@H]12)c1csc(N)n1 |
| > 128 | CO/N=C(/C(=O)N[C@@H]1C(=O)N2C(C(=O)O)=C(S(=O)(=O)c3cccnc3)CC[C@H]12)c1csc(N)n1 |

Test system: Klebsiella
Assay: Minimum inhibitory concentration against Klebsiella (X26)
Type: functional
Settings: Klebsiella; read-out: MIC
In short: as §1

| MIC [µg/mL] | Structure (SMILES) |
| --- | --- |
| 0.06 (≈ 0.131 µM) | CCS(=O)(=O)C1=C(C(=O)O)N2C(=O)[C@@H](NC(=O)/C(=N/OC)c3csc(N)n3)[C@H]2CC1 |
| 2 (≈ 3.91 µM) | CO/N=C(/C(=O)N[C@@H]1C(=O)N2C(C(=O)O)=C(S(=O)(=O)c3cccs3)CC[C@H]12)c1csc(N)n1 |
| 2 (≈ 3.95 µM) | CO/N=C(/C(=O)N[C@@H]1C(=O)N2C(C(=O)O)=C(S(=O)(=O)c3cccnc3)CC[C@H]12)c1csc(N)n1 |

Test system: Morganella morganii
Assay: Minimum inhibitory concentration against Proteus morganii (PR 15)
Type: functional
Settings: Morganella morganii; read-out: MIC
In short: as §1

| MIC [µg/mL] | Structure (SMILES) |
| --- | --- |
| 2 (≈ 4.37 µM) | CCS(=O)(=O)C1=C(C(=O)O)N2C(=O)[C@@H](NC(=O)/C(=N/OC)c3csc(N)n3)[C@H]2CC1 |
| 64 (≈ 125 µM) | CO/N=C(/C(=O)N[C@@H]1C(=O)N2C(C(=O)O)=C(S(=O)(=O)c3cccs3)CC[C@H]12)c1csc(N)n1 |
| > 128 | CO/N=C(/C(=O)N[C@@H]1C(=O)N2C(C(=O)O)=C(S(=O)(=O)c3cccnc3)CC[C@H]12)c1csc(N)n1 |

Test system: Pseudomonas aeruginosa
Assay: Minimum inhibitory concentration against Pseudomonas aeruginosa (X528)
Type: functional
Settings: Pseudomonas aeruginosa; read-out: MIC
In short: as §1

| MIC [µg/mL] | Structure (SMILES) |
| --- | --- |
| > 128 | CCS(=O)(=O)C1=C(C(=O)O)N2C(=O)[C@@H](NC(=O)/C(=N/OC)c3csc(N)n3)[C@H]2CC1 |
| > 128 | CO/N=C(/C(=O)N[C@@H]1C(=O)N2C(C(=O)O)=C(S(=O)(=O)c3cccs3)CC[C@H]12)c1csc(N)n1 |
| > 128 | CO/N=C(/C(=O)N[C@@H]1C(=O)N2C(C(=O)O)=C(S(=O)(=O)c3cccnc3)CC[C@H]12)c1csc(N)n1 |

Test system: Providencia rettgeri
Assay: Minimum inhibitory concentration against Proteus rettgeri (C24)
Type: functional
Settings: Providencia rettgeri; read-out: MIC
In short: as §1

| MIC [µg/mL] | Structure (SMILES) |
| --- | --- |
| 0.125 (≈ 0.273 µM) | CCS(=O)(=O)C1=C(C(=O)O)N2C(=O)[C@@H](NC(=O)/C(=N/OC)c3csc(N)n3)[C@H]2CC1 |
| 64 (≈ 125 µM) | CO/N=C(/C(=O)N[C@@H]1C(=O)N2C(C(=O)O)=C(S(=O)(=O)c3cccs3)CC[C@H]12)c1csc(N)n1 |
| > 128 | CO/N=C(/C(=O)N[C@@H]1C(=O)N2C(C(=O)O)=C(S(=O)(=O)c3cccnc3)CC[C@H]12)c1csc(N)n1 |

Test system: Salmonella
Assay: Minimum inhibitory concentration against Salmonella (X514)
Type: functional
Settings: Salmonella; read-out: MIC
In short: as §1

| MIC [µg/mL] | Structure (SMILES) |
| --- | --- |
| 0.06 (≈ 0.131 µM) | CCS(=O)(=O)C1=C(C(=O)O)N2C(=O)[C@@H](NC(=O)/C(=N/OC)c3csc(N)n3)[C@H]2CC1 |
| 0.5 (≈ 0.977 µM) | CO/N=C(/C(=O)N[C@@H]1C(=O)N2C(C(=O)O)=C(S(=O)(=O)c3cccs3)CC[C@H]12)c1csc(N)n1 |
| 2 (≈ 3.95 µM) | CO/N=C(/C(=O)N[C@@H]1C(=O)N2C(C(=O)O)=C(S(=O)(=O)c3cccnc3)CC[C@H]12)c1csc(N)n1 |

Test system: Staphylococcus epidermidis
Assay: Minimum inhibitory concentration against Staphylococcus epidermidis (222)
Type: functional
Settings: Staphylococcus epidermidis; read-out: MIC
In short: as §1

| MIC [µg/mL] | Structure (SMILES) |
| --- | --- |
| 16 (≈ 35 µM) | CCS(=O)(=O)C1=C(C(=O)O)N2C(=O)[C@@H](NC(=O)/C(=N/OC)c3csc(N)n3)[C@H]2CC1 |
| 16 (≈ 31.3 µM) | CO/N=C(/C(=O)N[C@@H]1C(=O)N2C(C(=O)O)=C(S(=O)(=O)c3cccs3)CC[C@H]12)c1csc(N)n1 |
| 32 (≈ 63.2 µM) | CO/N=C(/C(=O)N[C@@H]1C(=O)N2C(C(=O)O)=C(S(=O)(=O)c3cccnc3)CC[C@H]12)c1csc(N)n1 |

Test system: Streptococcus pyogenes
Assay: Minimum inhibitory concentration against Streptococcus pyogenes (C203)
Type: functional
Settings: Streptococcus pyogenes; read-out: MIC
In short: as §1

| MIC [µg/mL] | Structure (SMILES) |
| --- | --- |
| 0.03 (≈ 0.0656 µM) | CCS(=O)(=O)C1=C(C(=O)O)N2C(=O)[C@@H](NC(=O)/C(=N/OC)c3csc(N)n3)[C@H]2CC1 |
| 0.015 (≈ 0.0293 µM) | CO/N=C(/C(=O)N[C@@H]1C(=O)N2C(C(=O)O)=C(S(=O)(=O)c3cccs3)CC[C@H]12)c1csc(N)n1 |
| 0.06 (≈ 0.118 µM) | CO/N=C(/C(=O)N[C@@H]1C(=O)N2C(C(=O)O)=C(S(=O)(=O)c3cccnc3)CC[C@H]12)c1csc(N)n1 |

Test system: Streptococcus pneumoniae
Assay: Minimum inhibitory concentration against Streptococcus pneumoniae (PARK)
Type: functional
Settings: Streptococcus pneumoniae; read-out: MIC
In short: as §1

| MIC [µg/mL] | Structure (SMILES) |
| --- | --- |
| 0.03 (≈ 0.0656 µM) | CCS(=O)(=O)C1=C(C(=O)O)N2C(=O)[C@@H](NC(=O)/C(=N/OC)c3csc(N)n3)[C@H]2CC1 |
| 0.03 (≈ 0.0586 µM) | CO/N=C(/C(=O)N[C@@H]1C(=O)N2C(C(=O)O)=C(S(=O)(=O)c3cccs3)CC[C@H]12)c1csc(N)n1 |
| 0.125 (≈ 0.247 µM) | CO/N=C(/C(=O)N[C@@H]1C(=O)N2C(C(=O)O)=C(S(=O)(=O)c3cccnc3)CC[C@H]12)c1csc(N)n1 |

Test system: Staphylococcus aureus
Assay: Minimum inhibitory concentration against Staphylococcus aureus (X1.1)
Type: functional
Settings: Staphylococcus aureus; read-out: MIC
In short: as §1

| MIC [µg/mL] | Structure (SMILES) |
| --- | --- |
| 8 (≈ 17.5 µM) | CCS(=O)(=O)C1=C(C(=O)O)N2C(=O)[C@@H](NC(=O)/C(=N/OC)c3csc(N)n3)[C@H]2CC1 |
| 4 (≈ 7.82 µM) | CO/N=C(/C(=O)N[C@@H]1C(=O)N2C(C(=O)O)=C(S(=O)(=O)c3cccs3)CC[C@H]12)c1csc(N)n1 |
| 16 (≈ 31.6 µM) | CO/N=C(/C(=O)N[C@@H]1C(=O)N2C(C(=O)O)=C(S(=O)(=O)c3cccnc3)CC[C@H]12)c1csc(N)n1 |
